Results reported in ChEMBL document CHEMBL1152519, “Synthesis, structural activity-relationships, and biological evaluation of novel amide-based allosteric binding site antagonists in NR1A/NR2B N-methyl-D-aspartate receptors” (Bioorg Med Chem, 2009).
The source made the active and inactive calls. No cut-off for these calls is given here.

Legend:
[1] = target: Glutamate NMDA receptor; GRIN1/GRIN2B (Homo sapiens, UniProt Q05586+Q13224); assay: Antagonist activity at human recombinant NR1/NR2B receptor expressed in frog oocytes assessed as inhibition of glutamate/glycine-induced current at 3 uM by two electrode voltage clamp method; format: functional, cell-based; details: Oocyte
[2] = target: Glutamate NMDA receptor; Grin1/Grin2a (Rattus norvegicus, UniProt P35439+Q00959); assay: Antagonist activity at rat recombinant NR1/NR2A receptor expressed in Xenopus laevis oocytes assessed as inhibition of glutamate/glycine-induced current by two electrode voltage clamp method; format: functional, cell-based, Oocyte
Method in brief: (§1)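 Xenopus oocytes expressing NR1/NR2 (wild type or amino terminal domain deletion mutant) recorded by TEVC at −40 mV, room temperature, pH 7.4–7.6, with EDTA 10 μM. Maximal glutamate/glycine applied alone, then with 5–8 successive compound concentrations. Leak-corrected; responses under 50 nA excluded. IC50 from fitted composite curve. NR1/NR2A oocytes were pre-incubated in 50 μM BAPTA-AM.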

Rattus norvegicus [3] = species: Rattus norvegicus; assay: Inhibition of voltage-gated sodium channel in Sprague-Dawley rat cortical neuron at 3 uM by whole cell patch clamp technique
Rattus norvegicus [4] = species: Rattus norvegicus; assay: Inhibition of voltage-gated potassium channel in Sprague-Dawley rat cortical neuron at 3 uM by whole cell patch clamp technique
[5] = target: T1, Glutamate NMDA receptor; Grin1/Grin2b (Rattus norvegicus) (UniProt P35439+Q00960); assay: Antagonist activity at rat recombinant NR1/NR2B receptor expressed in Xenopus laevis oocytes assessed as noncompetitive inhibition of glutamate/glycine-induced current at 0.054 uM by two electrode voltage clamp method; format: functional, cell-based; details: Oocyte
Method in brief: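 TEVC on rat NR1/NR2B oocytes at −40 mV. Inhibition by 0.054 μM compound measured while glutamate or glycine was raised 10-fold above the control 50 μM glutamate/30 μM glycine. Response given as percent of control; n = 4.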

[6] = Antagonist activity at rat NR1/NR2B receptor deltaATD mutant expressed in Xenopus laevis oocytes assessed as inhibition of glutamate/glycine-induced current by two electrode voltage clamp method; format: functional, cell-based; details: Oocyte; method in brief: as §1
[7] = target: Glutamate receptor ionotropic, NMDA 2B (Mus musculus, UniProt P35438+Q01097, D101A); assay: Antagonist activity at mouse NR1/NR2B receptor D101A mutant expressed in Xenopus laevis oocytes assessed as inhibition of glutamate/glycine-induced current by two electrode voltage clamp method; format: functional, cell-based, Oocyte
Method in brief: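 Oocytes express NR1/NR2B amino-terminal-domain mutants (mouse D101A point mutant; rat ATD deletion). Concentration–effect curves were recorded by two-electrode voltage clamp at −40 mV and 23 °C, with 50 μM glutamate plus 30 μM glycine. Each step is compound plus agonists, expressed relative to agonists alone.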

[8] = target: T1, Glutamate NMDA receptor; Grin1/Grin2b (Rattus norvegicus); assay: Antagonist activity at rat recombinant NR1/NR2B receptor expressed in Xenopus laevis oocytes assessed as inhibition of glutamate/glycine-induced current at 3 uM by two electrode voltage clamp method relative to control; format: functional, cell-based; details: Oocyte
Method in brief: (§2)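 Xenopus oocytes injected with NR1-1a (3–5 ng) plus NR2A, 2B, 2C or 2D cRNA (7–10 ng), kept at 15 °C. Voltage clamp at −40 mV. Responses to 50 μM glutamate + 30 μM glycine with 3 μM compound, as % of response without compound. NR2A oocytes pre-loaded with 50 μM BAPTA-AM. Mean ± SEM, 4–10 oocytes; paired t-test.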

[9] = target: Glutamate NMDA receptor; Grin1/Grin2b (Rattus norvegicus, UniProt P35439+Q00960); assay: Antagonist activity at rat recombinant NR1/NR2B receptor expressed in frog oocytes assessed as inhibition of glutamate/glycine-induced current by two electrode voltage clamp method; format: functional, cell-based, Oocyte; method in brief: as §1
[10] = target: Ionotropic glutamate receptor NMDA 1/2D (Rattus norvegicus) (UniProt P35439+Q62645); assay: Antagonist activity at rat recombinant NR1/NR2D receptor expressed in Xenopus laevis oocytes assessed as inhibition of glutamate/glycine-induced current at 3 uM by two electrode voltage clamp method relative to control; format: functional, cell-based; details: Oocyte; method in brief: as §2
[11] = target: Glutamate receptor ionotropic, NMDA 2B (Rattus norvegicus, UniProt Q00960); assay: Displacement of [3H]ifenprodil form NR2B receptor in Wistar rat cerebral cortex membrane; format: tissue-based
[12] = target: Glutamate receptor ionotropic, NMDA 1/NMDA 2B (Mus musculus, UniProt P35438+Q01097); assay: Antagonist activity at mouse recombinant NR1/NR2B receptor expressed in frog oocytes assessed as inhibition of glutamate/glycine-induced current by two electrode voltage clamp method; format: functional, cell-based, Oocyte
Method in brief: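 Xenopus oocytes injected with 3–5 ng NR1 and 7–10 ng NR2 cRNA, kept in Barth's solution at 15 °C, recorded 2–7 d later at 23 °C under two-electrode voltage clamp at −40 mV. Bath was 90 NaCl, 1 KCl, 10 HEPES, 0.5 BaCl2 (mM), pH 7.4/7.6, plus 10 μM EDTA. Glutamate (50–100 μM) plus glycine 30 μM was applied, then 5–8 inhibitor concentrations. Leak-corrected; n = 11 oocytes from 2 frogs.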

Chain of Glutamate NMDA receptor; Grin1/Grin2a (Q00959 whole entry, other chains not shown, the tested form may be a part): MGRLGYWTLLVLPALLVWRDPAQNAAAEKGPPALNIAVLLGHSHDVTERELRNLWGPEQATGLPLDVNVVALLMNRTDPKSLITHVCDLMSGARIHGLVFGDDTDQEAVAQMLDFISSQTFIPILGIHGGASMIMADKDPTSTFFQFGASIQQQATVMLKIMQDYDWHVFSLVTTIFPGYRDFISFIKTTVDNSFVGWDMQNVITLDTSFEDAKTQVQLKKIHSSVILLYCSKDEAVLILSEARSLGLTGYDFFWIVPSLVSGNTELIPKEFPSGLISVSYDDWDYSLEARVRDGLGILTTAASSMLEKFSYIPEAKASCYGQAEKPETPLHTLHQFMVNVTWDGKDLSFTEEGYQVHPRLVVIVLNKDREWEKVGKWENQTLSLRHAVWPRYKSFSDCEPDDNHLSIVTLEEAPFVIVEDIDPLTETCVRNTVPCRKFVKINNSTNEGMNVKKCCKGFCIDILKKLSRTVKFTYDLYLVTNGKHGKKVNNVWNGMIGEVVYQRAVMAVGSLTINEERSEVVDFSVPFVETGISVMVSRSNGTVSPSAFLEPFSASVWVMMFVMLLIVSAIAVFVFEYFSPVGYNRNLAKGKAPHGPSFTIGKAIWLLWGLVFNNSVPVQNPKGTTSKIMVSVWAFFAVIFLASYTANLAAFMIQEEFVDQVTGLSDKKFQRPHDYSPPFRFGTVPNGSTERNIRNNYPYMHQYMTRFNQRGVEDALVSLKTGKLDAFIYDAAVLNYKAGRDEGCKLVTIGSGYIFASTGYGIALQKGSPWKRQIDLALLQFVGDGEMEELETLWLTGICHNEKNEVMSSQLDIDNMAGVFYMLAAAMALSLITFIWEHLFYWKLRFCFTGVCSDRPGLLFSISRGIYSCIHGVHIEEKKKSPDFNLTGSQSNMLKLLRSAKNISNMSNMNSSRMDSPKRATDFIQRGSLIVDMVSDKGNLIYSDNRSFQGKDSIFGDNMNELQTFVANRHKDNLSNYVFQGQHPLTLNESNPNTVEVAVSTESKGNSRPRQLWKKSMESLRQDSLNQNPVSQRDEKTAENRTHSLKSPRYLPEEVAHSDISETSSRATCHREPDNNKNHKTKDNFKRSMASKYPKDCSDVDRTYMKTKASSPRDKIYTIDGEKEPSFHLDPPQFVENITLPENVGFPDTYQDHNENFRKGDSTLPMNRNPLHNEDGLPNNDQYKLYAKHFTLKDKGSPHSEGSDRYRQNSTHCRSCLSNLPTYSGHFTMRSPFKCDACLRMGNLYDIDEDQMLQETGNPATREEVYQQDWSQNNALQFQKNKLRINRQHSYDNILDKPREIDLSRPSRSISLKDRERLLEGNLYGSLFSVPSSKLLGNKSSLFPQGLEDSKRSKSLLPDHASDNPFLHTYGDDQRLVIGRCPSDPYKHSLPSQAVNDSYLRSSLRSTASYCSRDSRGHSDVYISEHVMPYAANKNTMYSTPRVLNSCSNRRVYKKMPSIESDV
Chain of Glutamate receptor ionotropic, NMDA 2B (Mus musculus, UniProt P35438+Q01097, D101A) (Q01097 whole entry D101A, one chain of several): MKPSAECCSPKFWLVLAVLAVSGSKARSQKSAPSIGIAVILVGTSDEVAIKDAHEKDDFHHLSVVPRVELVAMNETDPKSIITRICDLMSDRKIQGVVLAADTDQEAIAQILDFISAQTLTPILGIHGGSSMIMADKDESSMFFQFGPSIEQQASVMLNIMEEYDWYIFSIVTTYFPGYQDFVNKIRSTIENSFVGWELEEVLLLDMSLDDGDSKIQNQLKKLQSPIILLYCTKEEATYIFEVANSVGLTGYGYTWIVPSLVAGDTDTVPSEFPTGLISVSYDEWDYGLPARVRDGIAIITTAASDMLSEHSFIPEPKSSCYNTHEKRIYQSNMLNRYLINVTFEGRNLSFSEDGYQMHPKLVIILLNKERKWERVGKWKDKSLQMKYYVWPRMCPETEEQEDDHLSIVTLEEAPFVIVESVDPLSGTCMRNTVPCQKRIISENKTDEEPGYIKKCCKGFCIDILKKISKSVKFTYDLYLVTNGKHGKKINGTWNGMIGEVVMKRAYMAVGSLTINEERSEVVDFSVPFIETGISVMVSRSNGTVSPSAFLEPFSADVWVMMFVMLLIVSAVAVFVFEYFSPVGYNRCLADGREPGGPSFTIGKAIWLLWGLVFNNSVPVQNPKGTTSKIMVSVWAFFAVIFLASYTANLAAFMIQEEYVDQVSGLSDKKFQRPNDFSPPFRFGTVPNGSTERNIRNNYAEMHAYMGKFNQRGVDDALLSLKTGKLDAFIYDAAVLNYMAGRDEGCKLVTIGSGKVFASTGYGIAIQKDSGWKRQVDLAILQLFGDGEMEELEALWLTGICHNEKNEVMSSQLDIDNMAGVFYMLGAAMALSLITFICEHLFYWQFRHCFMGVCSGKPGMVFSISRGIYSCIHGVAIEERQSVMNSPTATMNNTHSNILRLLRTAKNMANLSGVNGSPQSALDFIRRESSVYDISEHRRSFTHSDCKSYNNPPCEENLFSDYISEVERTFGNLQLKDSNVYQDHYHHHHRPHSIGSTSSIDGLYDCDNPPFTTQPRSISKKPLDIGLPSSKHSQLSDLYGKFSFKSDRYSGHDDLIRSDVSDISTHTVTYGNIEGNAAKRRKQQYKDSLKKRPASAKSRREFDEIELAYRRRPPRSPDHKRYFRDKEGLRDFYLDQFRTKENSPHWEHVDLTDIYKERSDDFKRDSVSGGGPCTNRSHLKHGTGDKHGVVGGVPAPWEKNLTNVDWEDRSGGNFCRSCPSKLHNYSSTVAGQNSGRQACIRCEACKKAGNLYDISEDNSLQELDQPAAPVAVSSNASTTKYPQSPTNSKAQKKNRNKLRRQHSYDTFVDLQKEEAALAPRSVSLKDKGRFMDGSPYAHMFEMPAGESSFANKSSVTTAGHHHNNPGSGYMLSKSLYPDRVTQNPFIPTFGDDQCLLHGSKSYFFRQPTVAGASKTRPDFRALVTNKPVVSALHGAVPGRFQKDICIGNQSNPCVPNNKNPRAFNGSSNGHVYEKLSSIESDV
Chain of Glutamate receptor ionotropic, NMDA 1/NMDA 2B (Q01097 whole entry, other chains not shown): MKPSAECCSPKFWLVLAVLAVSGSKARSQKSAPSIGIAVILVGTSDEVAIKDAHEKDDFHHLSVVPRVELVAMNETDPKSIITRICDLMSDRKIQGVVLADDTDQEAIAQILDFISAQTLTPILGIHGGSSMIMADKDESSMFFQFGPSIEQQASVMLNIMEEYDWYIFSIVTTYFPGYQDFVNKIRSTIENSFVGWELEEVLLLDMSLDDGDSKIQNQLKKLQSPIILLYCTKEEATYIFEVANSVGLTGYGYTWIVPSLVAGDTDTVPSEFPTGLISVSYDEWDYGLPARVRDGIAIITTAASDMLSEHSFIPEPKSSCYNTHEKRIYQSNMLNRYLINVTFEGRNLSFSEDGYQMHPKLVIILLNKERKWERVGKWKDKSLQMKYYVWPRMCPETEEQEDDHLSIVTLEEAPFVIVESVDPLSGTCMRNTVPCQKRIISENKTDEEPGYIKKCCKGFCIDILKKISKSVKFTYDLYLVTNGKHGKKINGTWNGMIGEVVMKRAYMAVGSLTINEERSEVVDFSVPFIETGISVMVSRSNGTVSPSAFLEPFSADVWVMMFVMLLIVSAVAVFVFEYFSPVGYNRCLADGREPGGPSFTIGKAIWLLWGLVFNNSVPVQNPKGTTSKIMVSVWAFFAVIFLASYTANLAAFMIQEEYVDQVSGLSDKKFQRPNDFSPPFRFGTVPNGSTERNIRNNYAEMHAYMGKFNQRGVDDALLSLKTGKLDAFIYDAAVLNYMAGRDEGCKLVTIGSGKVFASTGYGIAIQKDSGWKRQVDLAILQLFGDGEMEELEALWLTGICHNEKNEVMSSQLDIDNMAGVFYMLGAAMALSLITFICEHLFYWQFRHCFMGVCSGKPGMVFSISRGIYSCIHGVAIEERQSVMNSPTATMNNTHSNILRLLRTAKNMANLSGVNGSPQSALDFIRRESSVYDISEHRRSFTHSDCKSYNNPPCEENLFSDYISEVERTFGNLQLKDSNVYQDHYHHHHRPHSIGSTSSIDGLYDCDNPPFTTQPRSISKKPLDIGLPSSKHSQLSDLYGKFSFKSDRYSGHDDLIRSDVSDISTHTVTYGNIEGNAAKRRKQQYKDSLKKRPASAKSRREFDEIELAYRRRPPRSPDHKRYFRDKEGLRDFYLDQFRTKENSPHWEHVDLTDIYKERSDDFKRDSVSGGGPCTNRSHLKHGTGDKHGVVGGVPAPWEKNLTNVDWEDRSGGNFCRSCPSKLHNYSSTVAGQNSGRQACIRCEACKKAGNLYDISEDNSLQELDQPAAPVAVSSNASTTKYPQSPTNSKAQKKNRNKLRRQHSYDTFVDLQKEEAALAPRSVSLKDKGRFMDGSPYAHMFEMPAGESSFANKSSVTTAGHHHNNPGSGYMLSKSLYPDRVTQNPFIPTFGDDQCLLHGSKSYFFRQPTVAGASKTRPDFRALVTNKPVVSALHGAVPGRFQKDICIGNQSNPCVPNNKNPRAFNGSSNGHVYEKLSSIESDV

With `CS(=O)(=O)Nc1ccc(OCC(=O)NCCNc2ccc(Cl)c(Cl)c2)cc1` the inhibition [1] was 90%, the IC50 [2] was 82 µM and the inhibition (Rattus norvegicus [3]) was “inactive”. The inhibition (Rattus norvegicus [4]) was “inactive”, the inhibition [5] was “Active” and the IC50 [6] was 563 µM. It also gave an IC50 [7] of 52 µM, a % response [8] of 16% and an IC50 [9] of 57 nM. It also gave a % response [10] of 91%, a Ki [11] of 119 nM and an IC50 [12] of 36 nM.
